# TRPN1 ag: zebrafish TRPN1 (NompC) channel agonism. HEK293 zebrafish TRPN1-YFP, Fluo-8 calcium fluorescence; 100% = response to 87 µM carbachol. 220,000 compounds, 0.18% hits. activation, % at 3 µM. AID 1424;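 active = activation above its plate's cutoff, the mean activation of test wells on that plate plus 3 SD, cut at about 19% in these data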
#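 Material: zebrafish TRPN1-YFP in HEK293 cells. Doses: one dose of 3 µM, 0.3% DMSO. Incubation: dye 1 h 37 °C plus 30 min RT. Measured by: intracellular calcium fluorescence with Fluo-8.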
# CHO-K1 Ca ag: counter-screen for M1 agonists: effect in parental CHO-K1 cells | Fluo-8 calcium fluorescence; scaled to maximal ATP response, vehicle zero | activation, % at 3 µM | 360,000 compounds, 0.48% hits | AID 602248; in the data active = activation above about 15%;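 also: untransfected CHO-K1 host cells lacking M1 receptor as counterscreen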
# CHO-K1 Ca PAM: counter-screen for M1 PAMs: effect in parental CHO-K1 cells. ATP EC20, Fluo-8 calcium fluorescence; 0% at ATP EC20, 100% at ATP max. activation, % at 3 µM. 360,000 compounds, 0.02% hits;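 active = activation above the run cutoff, the mean activation of all test compounds plus 3 SD, cut at about 40% in these data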;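 also: peak over basal fluorescence ratio in a 140 s read after ATP addition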
# TRPML3 agonist: activates the human TRPML3 channel; 220,000 compounds, 0.29% hits; Q8TDD5; HEK293 TRPML3-YFP, Fluo-8 calcium fluorescence; 100% = the carbachol control signal; AID 1448; activation, % at 3 µM;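 active = activation above its plate's cutoff, the mean activation of the plate's test wells plus 3 SD, cut at about 12% in these data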
# Target sequence (Q8TDD5 whole entry, looked up): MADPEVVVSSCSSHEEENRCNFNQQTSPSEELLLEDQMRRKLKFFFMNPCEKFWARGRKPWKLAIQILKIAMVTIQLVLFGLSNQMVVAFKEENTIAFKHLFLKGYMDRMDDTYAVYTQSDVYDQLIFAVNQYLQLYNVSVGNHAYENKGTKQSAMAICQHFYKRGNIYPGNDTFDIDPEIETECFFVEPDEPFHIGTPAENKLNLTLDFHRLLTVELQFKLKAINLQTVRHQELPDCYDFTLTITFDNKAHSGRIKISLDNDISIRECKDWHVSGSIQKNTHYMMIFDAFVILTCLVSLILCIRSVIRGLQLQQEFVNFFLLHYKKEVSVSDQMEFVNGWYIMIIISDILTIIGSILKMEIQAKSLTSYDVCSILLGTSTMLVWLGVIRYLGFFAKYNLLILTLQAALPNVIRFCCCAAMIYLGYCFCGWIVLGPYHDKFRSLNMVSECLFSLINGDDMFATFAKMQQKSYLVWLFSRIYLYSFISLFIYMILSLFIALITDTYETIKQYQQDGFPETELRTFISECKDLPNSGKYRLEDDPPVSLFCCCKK
#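 Test system: HEK293 cells stably carrying human TRPML3-YFP; Doses: single dose, 3 µM final nominal compound, 0.3% DMSO final; Schedule: dye loading 1 h 37 °C then 30 min ambient, 125 s read; Technique: Fluo-8 calcium fluorescence; Benchmarks: high control carbachol 87 µM, low control DMSO.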
# CHO-K1 Ca antag: nonselective inhibitor or artifact in parental CHO-K1 cells; 360,000 compounds, 0.6% hits; ATP-induced calcium, Fluo-8 fluorescence; inhibition, % at 3 µM;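 active = inhibition above a per-plate cutoff, the plate's mean sample inhibition plus 3 SD, cut at about 24% in these data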
# Hits are given with their value; i = inactive; nt = no result given. Compounds with a hit are over-represented: about 1.2% of the library has one in this group of screens.
SMILES,TRPN1 ag,CHO-K1 Ca ag,CHO-K1 Ca PAM,TRPML3 agonist,CHO-K1 Ca antag
CCCCC#Cc1cncc(C(=O)NN)c1,i,19,i,i,i
COc1ccc(-c2cnnc(N/N=C/c3ccc(O)c(OC)c3)n2)cc1,i,i,i,i,34.7
CCCCNc1c2c3c(cccc3n(C)c1=O)C(=O)c1ccccc1-2,81,123,i,46,69
O=[N+]([O-])c1ccc(NC(=S)NCc2ccc(F)cc2)cc1,nt,i,i,nt,24
CCN(CC)CCCNC(=O)C1CCC(CNS(=O)(=O)c2c(C)cc(C)cc2C)CC1 (centres undefined),nt,i,i,nt,i
CN(C)/C=N/NC(=O)C1Cc2c(ccc3ccccc23)O1 (centres undefined),nt,16.0,i,nt,i
CC(=O)N1CCN(C(c2ccccc2)c2nnnn2C(C)(C)C)CC1 (centres undefined),nt,i,i,nt,i
Cc1ccc(NS(=O)(=O)c2ccc(C(=O)NCC(c3ccco3)N(C)C)cc2)cc1 (centres undefined),nt,26,i,nt,i
COc1ccc(C2CC(=O)c3cnc(NC(=O)c4ccccc4)nc3C2)c(OC)c1 (centres undefined),i,i,i,i,24
CC1=CNC(=O)CC(C)(C)C1,nt,i,i,nt,i
COc1ccccc1N1CCN(Cc2nc(-c3ccc(F)cc3)oc2C)CC1,i,i,i,i,i
CC1(C(=O)NS(=O)(=O)Cc2cccc(Cl)c2)CCN1C(=O)C/C=C/c1ccccc1 (centres undefined),nt,i,i,nt,i
CC(C)(C)OC(=O)N1CCC[C@H]1C(=O)NCc1ccc(F)cc1F,nt,i,i,nt,i
O=C(c1cc(-c2ccccc2)on1)N(Cc1cccnc1)C(c1ccccn1)c1nc2ccccc2[nH]1 (centres undefined),nt,i,i,nt,i
CC(=O)NNC(=O)c1sc(=S)n(C)c1C,i,19.2,i,i,i
CSc1cccc(NC(N)=O)c1,i,i,i,i,i
O=C1OC(c2ccccc2)=N/C1=C/c1cccc(OC(=O)c2cccs2)c1,i,i,i,i,43
CCN(CC)S(=O)(=O)c1cccc(C(=O)OCC(=O)c2ccc3c(c2)NC(=O)CO3)c1,i,17,i,i,i
O=C(Nc1cccc(Cl)c1)Nc1nnc(-c2ccncc2)s1,i,i,i,i,33
CC(=O)c1c(C)[nH]c(C(=O)OCc2ccccc2)c1C,i,i,i,i,i
Cn1c(=O)cc2c3c(c(N4CCCCC4)ccc31)C(=O)c1ccccc1-2,i,i,i,i,i
CC12CCC3C(CCC4CC(O)CCC43C)C1CC(=O)C2 (centres undefined),nt,i,i,nt,i
CC(C)CCN1CCN(Cc2cc3ccccc3[nH]2)CC1CCO (centres undefined),nt,16,i,nt,i
COc1ccc(S(=O)(=O)N2CCN(C(=O)c3ccc(=O)[nH]n3)CC2)cc1OC,nt,16,i,nt,i
CCN(CC)S(=O)(=O)c1cc(NC(=O)NCCCl)ccc1C,i,i,i,i,i
SMILES,TRPN1 ag,CHO-K1 Ca ag,CHO-K1 Ca PAM,TRPML3 agonist,CHO-K1 Ca antag
COc1ccc(CNC(=O)c2cccc3c(-c4cnn(C)c4)coc23)cc1OC,nt,i,i,nt,i
COc1cccc(C(=O)N2CCN(c3ccc(N4CCOCC4)nn3)CC2)c1,nt,i,i,nt,i
CC(=O)Oc1ccc(C)cc1-n1nc2ccccc2n1,i,i,i,i,24
Clc1ccc(N2O[C@H]3C=C[C@@H]2C3)nc1,nt,i,i,nt,i
CC(C)(C)S(=O)N1Cc2cc(C(=O)N3CCc4ccccc4C3)nc(-c3cccc(-c4cccnc4)c3)c2[C@@H]1CCO (some centres undefined),nt,i,i,nt,i
O=C1NC[C@@H](CCCCN2C[C@H](Cc3ccccc3)N(CC3CCCCC3)C(=O)C2=O)N(CCc2ccccc2)C1=O,nt,i,i,nt,i
CC1=CC2=NC(=O)/C(=C\c3cc(C)n(-c4cccc(Cl)c4)c3C)C(=N)N2O1,i,i,i,i,i
COc1cc2[nH]c(=O)n(C3CCCCC3)c(=O)c2cc1OC,i,i,i,i,i
Cn1c(N)c(C(=O)COC(=O)c2cc(S(=O)(=O)N3CCCCC3)ccc2Cl)c(=O)n(C)c1=O,i,i,i,i,i
Cc1ccc(SCC(=O)Nc2cc([N+](=O)[O-])ccc2O)cc1,24,i,i,19,i
CCOC(=O)CN1C(=N)N(c2nc(NC(C)C)nc(NC(C)C)n2)CC1=O,i,i,i,i,31
CS(=O)(=O)c1ccc2nc(NC(=O)Nc3cccc(Cl)c3)sc2c1,i,16,i,i,i
O=C(O)c1ccc2nc(-c3ccccc3)sc2c1,i,i,i,i,29
COc1ccc2c(c1)CCc1cc(C(=O)N3CCN(c4ccc(N5CCOCC5)nn4)CC3)sc1-2,i,i,i,i,31
CCCCOCCCNC(=O)C[C@@H]1C[C@@]2(C(=O)OCC)CCCC=C2N(Cc2ccc(Cl)cc2Cl)C1=O,nt,i,i,nt,i
Fc1cccc(CNc2ncnc3cc(Cl)ccc23)c1F,nt,15.2,i,nt,i
CC(CC(=O)O)CC(=O)Nc1cc([N+](=O)[O-])ccc1O (centres undefined),i,i,i,i,i
CC(C)[C@@H](C(=O)N[C@@H](CCc1ccc(O)cc1)C(=O)O)N(C)C(=O)[C@H](CO)NC(=O)[C@@H](O)[C@H](N)CCCCCCCCl,nt,i,i,nt,i
CCc1nc2c(OCC(=O)C(C)(C)C)cccn2c1N(C=O)Cc1ccc(OC)cc1,nt,i,i,nt,i
O=C(COC(=O)c1cc(Cl)cc(Cl)c1)NCCN1C(=O)CSC1=O,i,i,i,i,26
Cc1ccc(Cn2nnc(C(=O)Nc3cccc(C)c3C)c2N)cc1,36,i,i,17,i
Cc1cc(C)c2c(CN3CCN(CCO)CC3)cc(=O)oc2c1,i,i,i,i,29.4
O=S(=O)(c1ccc2ccccc2c1)N1C=CC(C(F)(F)F)=NCC1,i,i,i,i,i
Cc1c(C(=O)NNS(=O)(=O)c2ccccc2)sc(=S)n1C,i,i,i,i,i
S=C1NC2=C(CCCC2=C2SCCS2)C(c2ccccc2)N1 (centres undefined),i,i,i,i,25.0
CC(CCc1ccccc1)NC(=O)CNc1cccc([N+](=O)[O-])c1 (centres undefined),nt,15,i,nt,i
OC[C@@H]1CN(Cc2cccs2)C[C@H](n2cnc3c(NCc4ccncc4)ncnc32)O1,nt,i,i,nt,i
Cc1nn(C)cc1CN1CCCC(C(=O)c2ccc(-c3ccccc3)c(F)c2)C1 (centres undefined),i,26,i,i,i
